Sampled rows, rich in hits. Any-hit rate of the full collection: about 4%.
E-sel inducer – induces E-selectin expression in human endothelial cells | HUVEC E-selectin immunofluorescence imaging; normalized: neutral wells 0, TNF-alpha wells 100 | activation, % at 7.58 µM | 260,000 compounds, 0.37% hits | AID 686992;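 active means mean E-selectin-positive cell signal at least 10% of the positive control, reached in at least 60% of replicates, without over 20% cell loss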
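System: HUVEC, human umbilical vein endothelial cells; quantity: 3,000 cells/well; buffer or medium: EGM-2 medium, gelatin-coated wells; dosing: single-point compound dose; detection: immunofluorescence imaging; evaluation: % PE-positive cells; benchmarks: TNF-alpha, DMSO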
FGF22 binding – shifts melting point of recombinant human FGF22 | Q9HCT0 | recombinant FGF22 thermal shift, SYPRO orange fluorescence; percent of sucrose octasulfate shift, DMSO zero | activity (Tm shift, normalised), % at 9.99 µM | 340,000 compounds, 1.5% hits | AID 651658;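 active means mean Tm shift, scaled 0 neutral to 100 positive control, at about 1.3% or above, every replicate too, limit read from the data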
FN deposit inh – fibronectin deposition inhibition. AH1F fibroblasts, Alexa488-fibronectin deposition fluorescence, overnight. inhibition, % at 12.6 µM. 350,000 compounds, 0.086% hits;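 active means mean inhibition across replicates of 30% or more, regardless of how many single replicates reach that level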;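 further: positive control wells lacked labelled fibronectin entirely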
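Test system: AH1F fibroblast monolayer depositing Alexa488-labelled fibronectin into matrix. Input: 10000 cells per well. Technique: fluorescence, ex 485 nm, em 525 nm. Buffer or medium: DMEM plus 2% serum, read in PBS. Timing: 1 h cell adhesion before compound, then overnight fibronectin incubation. Compound: single dose, pinned. Read-out basis: inhibition from reduced deposited-fibronectin fluorescence.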
C2C12 statin – suppression of simvastatin myotoxicity; C2C12 myotubes + simvastatin, ATP luminescence, 48 h; scaled: DMSO 0, geranylgeraniol control 100; rescue of ATP level, % at 7.49 µM; 330,000 compounds, 0.78% hits; AID 602340;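 active means mean ATP rescue above about 67%, or every replicate alone reaching that limit, limit read from the data, passing the limit was not always enough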;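 further: myotubes were challenged with 10 µM simvastatin during compound exposure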
Ecoli rRNA inh – inhibits bacterial ribosomal RNA function over humanized ribosomes | GFP signal change (wild-type ribosome), % (no concentration beside the values) | 350,000 compounds, 1.6% hits | E. coli WT GFP vs humanized-ribosome RFP mutants, fluorescence, 24 h; stronger effect = lower value; DMSO median 0, no signal -100 | AID 720706;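 active means significant combined selectivity score with lowered wild-type GFP, culture density cut under 30%, mutant RFP and density less affected; inactive means any of these conditions unmet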
SIRT5 inh – blocks human SIRT5 desuccinylation of peptide | Q9NXA8 | Purified SirT5, succinyl-peptide AMC, trypsin-coupled fluorescence | inhibition, % at 15 µM | 330,000 compounds, 1.1% hits | AID 652115; in the data active means inhibition above about 15%
* marks the source's active call; other numbers are inactive results; x = no result shown; ! = repeats disagree.

SMILES	E-sel inducer	FGF22 binding	FN deposit inh	C2C12 statin	Ecoli rRNA inh	SIRT5 inh
O=c1[nH]n2c(=O)c3c([nH]c2c1N=Nc1cccc(Cl)c1)CCC3	-1	x	-2	x	x	x
Cc1cccc(-c2n[nH]c(=S)n2/N=C/c2cccs2)c1	0	-1	-5	x	-22*	2
C[C@@H]1CCCCO[C@@H](CN(C)C(=O)c2ccccc2)[C@H](C)CN([C@@H](C)CO)C(=O)c2cc(NC(=O)C3CCCCC3)ccc2O1	0	0	x	8	-5	-10
CCCNC(=O)C[C@@H]1C[C@@H]2c3cc(NC(=O)c4ccc5c(c4)OCO5)ccc3O[C@@H]2[C@H](CO)O1	-1	0	-3	2	1	x
COc1ccc(C(=O)c2cn[nH]c2-c2cc(C)ccc2O)cc1	0	0	-6	12	-16*	1
NS(=O)(=O)c1cccc(NC(=O)Cc2ccc(Cl)c(Cl)c2)c1	4	0	3	x	-27	-2
O=C(Cn1cnc2cc([N+](=O)[O-])ccc2c1=O)NCCc1ccc(F)cc1	x	0	x	3	6	-5
Cc1ccc(C(=O)N2CCN(S(=O)(=O)c3ccc(C)c([N+](=O)[O-])c3)C2)cc1	x	44*	10	3	3	0
C[C@H]1CN([C@@H](C)CO)C(=O)c2cc(NC(=O)Nc3cccc4ccccc34)ccc2O[C@H]1CN(C)Cc1ccc(C(=O)Nc2ccccc2N)cc1	2	0	x	202*	-9	2
CC(C)Cc1nnc(NC(=O)CCC(=O)N2CCN(c3ccc([N+](=O)[O-])cc3)CC2)s1	x	0	4	-36	-5	8
C#CCn1c(-c2cccs2)nc2ccccc21	2	43*	-6	-7	-14	-15
CN(CC(=O)Nc1ccc(S(N)(=O)=O)cc1)Cc1ccccc1F	0	42	-1	9	11	21*
CN(C)CCN(C(=O)c1cc(Cl)sc1Cl)c1nc2ccc(F)cc2s1	x	0	7	x	-2	0
CO[C@H]1CN(C)C(=O)c2ccc(NC(C)=O)cc2OC[C@@H](C)N(C(=O)c2ccccn2)C[C@H]1C	0	0	9	-3	2	1
CCC(=O)N1C[C@H](C)[C@H](OC)CN(C)C(=O)c2ccc(NC(=O)Nc3ccc(Cl)cc3)cc2OC[C@@H]1C	1	x	-9	-2	-1	x
O=C(CN1C(=O)CCC1=O)c1ccc(-c2ccccc2)cc1	-3	0	7	x	x	0
COc1ccc(NC(=O)N(C)C[C@@H]2Oc3ccc(NC(=O)Nc4cccc5ccccc45)cc3CC(=O)N([C@H](C)CO)C[C@H]2C)cc1	0	-1	-8	-7	-2	3
CC(NCc1ccccc1O)c1ccccc1 (stereo not given)	x	43*	-28	1	7	1
CS(=O)(=O)NNC(=O)c1csc(Cc2c(Cl)sc3ccc(Cl)cc23)n1	63*	0	0	x	9	x
C[C@H]1CN([C@@H](C)CO)C(=O)c2cc(NS(=O)(=O)c3ccccc3)ccc2O[C@@H]1CN(C)Cc1ccc2c(c1)OCO2	-17	0	-5	57	-1	x
CCC(=O)N(C)C[C@H]1Oc2cc(C3=CCCC3)ccc2S(=O)(=O)N([C@H](C)CO)C[C@@H]1C	0	0	x	-7	-6	1
O=C(Cc1ccc(F)cc1)Nc1cccc(-c2ccc3nncn3n2)c1	x	44*	-4	x	-3	-2
Cc1ccccc1NC(=S)N/N=C/c1ccc(O)cc1O	0	1	9	5	-18	16*
C[C@H](CO)N1C[C@H](C)[C@@H](CN(C)Cc2ccc3c(c2)OCO3)Oc2cc(-c3cccc(C(=O)N(C)C)c3)ccc2S1(=O)=O	x	0	x	-60	-6	18*
